# Test results published in ChEMBL document CHEMBL2069211, “Busseihydroquinones A-D from the roots of Pentas bussei” (J Nat Prod, 2012).
# Calls of active or inactive are those of the source. No cut-off for these calls is given here.
# Key:
# Plasmodium falciparum [1] = assay: Antiplasmodial activity against chloroquine-sensitive Plasmodium falciparum D6 by SYBR green I-based assay; type: functional, organism-based
# Outline: (§1)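 Drug susceptibility is measured with the SYBR Green I-based in vitro malaria assay. Chloroquine and mefloquine run alongside as reference drugs. IC50 is the mean of at least 3 independent experiments.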
# [2] = Selectivity index, ratio of LD50 for human MCF7 cells to IC50 for chloroquine-resistant Plasmodium falciparum W2; type: toxicity, cell-based; conditions: read-out: Selectivity Index
# Outline: (§2)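 The selectivity index is the MCF-7 LD50 (48 h PrestoBlue assay) divided by the P. falciparum IC50 (SYBR Green I assay) for the same strain.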
# Escherichia coli = assay: Antimicrobial activity against Escherichia coli at 0.1 mg/disc incubated for 24 to 72 hrs by disc diffusion assay; type: functional, organism-based
# Outline: (§3)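 Paper discs loaded with sample are laid on seeded agar plates, in triplicate under sterile conditions. Incubation is at 37 °C for E. coli, S. aureus and C. albicans, and at 25 °C for A. niger. Streptomycin (bacteria) and nystatin (fungi) serve as standards at 0.1 mg/100 μL. Sample solvents serve as controls.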
# Staphylococcus aureus = assay: Antimicrobial activity against Staphylococcus aureus at 0.1 mg/disc incubated for 24 to 72 hrs by disc diffusion assay; type: functional, organism-based; outline: as §3
# Plasmodium falciparum [3] = assay: Antiplasmodial activity against chloroquine-resistant Plasmodium falciparum W2 by SYBR green I-based assay; type: functional, organism-based; outline: as §1
# Candida albicans = assay: Antimicrobial activity against Candida albicans at 0.1 mg/disc incubated for 24 to 72 hrs by disc diffusion assay; type: functional, organism-based; outline: as §3
# [4] = Selectivity index, ratio of LD50 for human MCF7 cells to IC50 for chloroquine-sensitive Plasmodium falciparum D6; type: toxicity, cell-based; conditions: read-out: Selectivity Index; outline: as §2
# Aspergillus niger = assay: Antimicrobial activity against Aspergillus niger at 0.1 mg/disc incubated for 24 to 72 hrs by disc diffusion assay; type: functional, organism-based; outline: as §3
# [5] = Toxicity against human MCF7 cells incubated for 48 hrs by PrestoBlue cell viability reagent based assay; conditions: read-out: LD50
# Outline: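 MCF-7 cells are grown in DMEM with 10% FBS, 2 mM L-glutamine and penicillin/streptomycin at 37 °C in 5% CO2. They are seeded for exponential growth and preincubated 24 h. Drug or DMSO vehicle (0.1% or 1.0% v/v) is then added for 48 h. PrestoBlue absorbance is read at 570 nm (600 nm reference). Viability is expressed as % of vehicle, six replicates, with repeated independent experiments.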
SMILES,IC50 (Plasmodium falciparum [1]) [µM],selectivity ratio [2],inhibition zone (IZ) (Escherichia coli),inhibition zone (IZ) (Staphylococcus aureus),IC50 (Plasmodium falciparum [3]) [µM],inhibition zone (IZ) (Candida albicans),selectivity ratio [4],inhibition zone (IZ) (Aspergillus niger),CC50 at 48 h [5] [µM]
OC(c1cc(C(F)(F)F)nc2c(C(F)(F)F)cccc12)C1CCCCN1 (stereo unspecified) [MEFLOQUINE],0.029,,,,,,,,
COc1cc(C(=O)O)c(O)c2ccc3c(c12)C=C1/C(=C(\C)C=O)CCC1(C)O3 (racemic) [BUSSEIHYDROQUINONE D],19.6,> 3.27,inactive,inactive,80.1,inactive,> 13.4,inactive,> 262
COC(=O)c1cc(OC)c2cc(O)c3c(c2c1O)C=CC(C)(CCC=C(C)C)O3 (racemic),30.6,1.02,inactive,inactive,85,inactive,2.83,inactive,86.4
COc1cc(C(=O)O)c(O)c2ccc3c(c12)C=CC(C)(CCC=C(C)C)O3 (racemic) [BUSSEIHYDROQUINONE C],32.6,> 4.52,inactive,inactive,60.1,inactive,> 8.32,inactive,> 272
COC(=O)c1cc(OC)c2cc(OC)c(OC)c(O)c2c1O [BUSSEIHYDROQUINONE A],36,2.11,inactive,inactive,144,inactive,8.44,inactive,304
COc1cc(C(=O)O)c(O)c2ccc3c(c12)C=CC(C)(C)O3 [BUSSEIHYDROQUINONE B],27.8,2.96,inactive,inactive,126,inactive,13.4,inactive,374
